Experimental data from ChEMBL document CHEMBL1932931, “Analogues of doxanthrine reveal differences between the dopamine D1 receptor binding properties of chromanoisoquinolines and hexahydrobenzo[a]phenanthridines” (Eur J Med Chem, 2012).

How the values were obtained:
D(2) dopamine receptor = D(2) dopamine receptor (Homo sapiens, UniProt P14416); assay: Binding affinity to dopamine D2 receptor
[1] = Selectivity ratio of Ki for dopamine D1 receptor to Ki for dopamine D2 receptor
[2] = Displacement of [3H]SCH-23390 from dopamine D1-like receptor in porcine striatal homogenates after 30 mins by scintillation counting; assay type: tissue-based, Sus scrofa
Summary of the method: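 Fresh porcine striatum was homogenized in 20 mM Hepes/0.32 M sucrose (pH 7.4), and the P2 membrane pellet was washed in 50 mM Tris (pH 7.4) and stored at -80 °C. Incubation was 30 min at 37 °C, then filtration and scintillation counting. Values are means ± SEM of 4-11 independent experiments.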

[3] = Displacement of [3H]spiperone from dopamine D2-like receptor in porcine striatal homogenates after 30 mins by scintillation counting; assay type: tissue-based, Sus scrofa
Sus scrofa = species on record: Sus scrofa; assay: Selectivity ratio of Ki for dopamine D2-like receptor in porcine striatal homogenates to Ki for dopamine D1-like receptor in porcine striatal homogenates; assay type: tissue-based

Sequence of D(2) dopamine receptor (P14416 whole entry): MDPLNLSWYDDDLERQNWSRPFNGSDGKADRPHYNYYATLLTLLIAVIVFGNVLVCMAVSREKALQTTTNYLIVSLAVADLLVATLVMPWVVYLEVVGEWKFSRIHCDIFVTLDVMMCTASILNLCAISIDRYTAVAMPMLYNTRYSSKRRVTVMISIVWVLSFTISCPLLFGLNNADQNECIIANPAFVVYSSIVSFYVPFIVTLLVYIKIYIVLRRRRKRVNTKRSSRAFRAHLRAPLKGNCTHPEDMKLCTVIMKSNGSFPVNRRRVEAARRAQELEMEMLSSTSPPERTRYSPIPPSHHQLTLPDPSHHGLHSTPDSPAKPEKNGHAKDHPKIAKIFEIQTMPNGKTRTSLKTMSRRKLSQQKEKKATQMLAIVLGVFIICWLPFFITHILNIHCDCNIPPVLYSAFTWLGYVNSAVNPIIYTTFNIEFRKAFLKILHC

Structure (SMILES) | Ki (D(2) dopamine receptor) [nM] | Ratio Ki [1] | Ki [2] [nM] | Ki [3] [nM] | Ratio Ki (Sus scrofa)
CCc1ccc2c(c1)[C@@H]1c3cc(O)c(O)cc3CC[C@H]1NC2 | 420 | 14.5 |  |  | 
CN1CCc2cc(Cl)c(O)cc2[C@@H](c2ccccc2)C1 |  |  | 0.46 |  | 
Cc1ccc2c(c1)[C@@H]1c3cc(O)c(O)cc3CC[C@H]1NC2 |  | 34.7 |  |  | 
Cc1ccc2c(c1)[C@@H]1c3cc(O)c(O)cc3OC[C@H]1NC2 (racemic) |  |  | 150 | 6800 | 55
CCc1ccc2c(c1)[C@@H]1c3cc(O)c(O)cc3OC[C@H]1NC2 (racemic) |  |  | 180 | 6400 | 49
Oc1cc2c(cc1O)[C@H]1c3cc(F)ccc3CN[C@@H]1CO2 (racemic) |  |  | 110 | 740 | 8.5
Oc1cc2c(cc1O)[C@H]1c3cc(C(F)(F)F)ccc3CN[C@@H]1CO2 (racemic) |  |  | 570 | 6900 | 14
Oc1cc2c(cc1O)[C@H]1c3ccccc3CN[C@@H]1CS2 (racemic) |  |  | 200 | 2500 | 15
